“And” between values parts separate entries of the source, which are not always exact repeats. Equal values may be shown once. Read-outs that look alike come from different tables or passages of the source.
Tests used:
[1] = cited from earlier work
T. cruzi amastigotes = assay: T. cruzi; assay type: cell-based, Trypanosoma cruzi; conditions: read-out: EC50 T. cruzi
Outline: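 β-galactosidase-expressing Tulahuen strain grown as intracellular amastigotes in murine 3T3 fibroblasts, 96-well format, colorimetric read-out. Test compounds HPLC-purified to a single peak, with ≥95% estimated purity by 1H NMR. Each tested in triplicate to derive EC50.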

[2] = Single oral dose pharmacokinetics in BALB/c mice; assay type: in vivo; conditions: single dose 50 mg/kg oral gavage; for AUC 0_5hr, Mouse 1, 2, 3 / Tmax, Mouse 1, 2, 3 / Cmax, Mouse 1, 2, 3: Balb/c mice, individual mice, 50 mg/kg; for Cmax, Mouse 1, 2, 3: plasma
[3] = system: T. cruzi trypomastigotes (Tulahuen strain); assay: Efficacy in mice infected with T. cruzi; assay type: in vivo; conditions: days 7–27 post-infection
Outline: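 Female BALB/c mice (7–8 weeks) infected subcutaneously with 1×10^4 Tulahuen trypomastigotes; treatment began day 7 post-infection. Groups of 6 dosed by oral gavage twice daily for 21 days, 100 µL per dose in 20% (w/v) hydroxypropyl β-cyclodextrin; vehicle-only group included. Parasitemia counted in 5 µL tail blood under coverslip, 50 high-power fields, through day 97. Pre-morbid mice euthanized; survivors sacrificed day 100.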

T. cruzi = assay: PCR detection of T. cruzi parasitemia in blood of treated mice at day 100; assay type: in vivo; conditions: for PCR parasite detection after 100 days post infection: days 7–27 post-infection, groups of 6
[4] = mice and rats; cited from earlier work
[5] = 50 mg/kg oral gavage twice per day
[6] = 20 mg/kg oral gavage twice per day

For c1ccc(-c2ccc(Cn3cncc3CNc3ccc(-c4cncs4)c(-c4ccccc4)c3)cc2)cc1 [Compound 27a], the “pharmacokinetic profile in mice” value [1] is given as “good pharmacokinetic profile”.

For c1ccc(-c2ccc(Cn3cncc3CNc3ccc(-c4nc5ccccc5s4)c(-c4ccccc4)c3)cc2)cc1 [Compound 27d], the “pharmacokinetic profile in mice” value [1] is given as “good pharmacokinetic profile”.

CC(C)c1ccc(Cn2cncc2CNc2ccc(-c3nc4ccccc4s3)c(-c3ccccc3)c2)cc1 [Compound 32a] gave an EC50 (T. cruzi amastigotes; Table 3, general structure III) of 860 nM.

Work on CCc1ccc(Cn2cncc2CNc2ccc(-c3nc4ccccc4s3)c(-c3ccccc3)c2)cc1 [Compound 32b] yielded an EC50 (T. cruzi amastigotes; Table 3, general structure III) of 190 nM.

Compound Fc1ccc(Cn2cncc2CNc2ccc(-c3nc4ccccc4s3)c(-c3ccccc3)c2)c(F)c1 [Compound 32d] has an EC50 (T. cruzi amastigotes; Table 3, general structure III) of 630 nM.

Compound Cc1ccccc1-c1ccc(Cn2cncc2CNc2ccc(-c3nc4ccccc4s3)c(-c3ccccc3)c2)cc1 [Compound 32f] has an EC50 (T. cruzi amastigotes; Table 3, general structure III) of 180 nM.

Cc1ccccc1-c1cc(NCc2cncn2Cc2ccc(-c3ccccc3)cc2)ccc1-c1nc2ccccc2s1 [Compound 32g] gave an EC50 (T. cruzi amastigotes; Table 3, general structure III) of 42 nM.

For Cc1cccc(-c2cc(NCc3cncn3Cc3ccc(-c4ccccc4)cc3)ccc2-c2nc3ccccc3s2)c1C [Compound 32h], the EC50 (T. cruzi amastigotes; Table 3, general structure III) was 101 nM.

In the case of c1ccc(Cn2cncc2CNc2cccc(-c3ccccc3)c2)cc1 [Compound 35e], the EC50 (T. cruzi amastigotes; Table 4, general structure IV) is reported as 400 nM.

Cc1ccccc1-c1cccc(NCc2cncn2Cc2ccccc2)c1 [Compound 35g] showed an EC50 (T. cruzi amastigotes; Table 4, general structure IV) of 310 nM.

For Cc1cccc(-c2cccc(NCc3cncn3Cc3ccccc3)c2)c1C [Compound 35i], the EC50 (T. cruzi amastigotes; Table 4, general structure IV) was 300 nM.

In the case of c1ccc(Cn2cncc2CNc2cccc(-c3cccnc3)c2)cc1 [Compound 35j], the EC50 (T. cruzi amastigotes; Table 4, general structure IV) is reported as 760 nM.

For Nc1cc(-c2ccccc2)ccc1Cn1cncc1CNc1ccc(Cl)c(-c2ccccc2)c1 [Compound 44a, (6-Chloro-biphenyl-3-yl)-[3-(3-amino-biphenyl-4-ylmethyl)-3H-imidazol-4-ylmethyl]-amine], the EC50 (T. cruzi amastigotes; Table 5, general structure V) was 1.5 nM and 2.1 nM, the “AUC 0_5hr, Mouse 1, 2, 3” value [2] was 6700 ng·h/mL and 5600 ng·h/mL and the “Tmax, Mouse 1, 2, 3” value [2] was 1.0 h. For the same compound, the “Cmax, Mouse 1, 2, 3” value [2] was 1900 ng/mL, the “suppression of parasitemia in blood (microscopy)” value (“suppression of parasitemia” below) [3, 5] was “dramatically suppressed” and the “PCR parasite detection after 100 days post infection” value (shortened to “PCR parasite detection”) (T. cruzi; [5]) was 6 of 6 mice.

In the case of N#Cc1ccc(NCc2cncn2Cc2ccc(-c3ccccc3)cc2N)cc1-c1ccccc1 [Compound 44b], the EC50 (T. cruzi amastigotes; Table 5, general structure V) is reported as 2.6 nM.

For Nc1cc(-c2ccccc2)ccc1Cn1cncc1CNc1ccc(-c2nc3ccccc3s2)c(-c2ccccc2)c1 [Compound 44d], the “AUC 0_5hr, Mouse 1, 2, 3” value [2] was 32400 ng·h/mL and 29000 ng·h/mL, the “Tmax, Mouse 1, 2, 3” value [2] was 2.0 h and the “Cmax, Mouse 1, 2, 3” value [2] was 8600 ng/mL. The “drug loss from plasma out to 5 hr” value ([2]; mice) was “significant drug loss was not observed”, the “suppression of parasitemia” value [3, 6] was “dramatically suppressed” and the “suppression of parasitemia” value [3, 5] was “most suppression”. For the same compound, the “PCR parasite detection” value (T. cruzi; [6]) was 5 of 6 mice, the “PCR parasite detection” value (T. cruzi; [5]) was 2 of 6 mice and the “mice with parasitemia suppressed below PCR detectability” value (T. cruzi; 50 mg/kg twice per day, day 100) was 4 of 6.

Compound Nc1cc(-c2ccccc2)ccc1Cn1cncc1CNc1ccc(-c2cncs2)c(-c2ccccc2)c1 [Compound 44e] has an EC50 (T. cruzi amastigotes; Table 5, general structure V) of 13 nM.

In the case of CC[C@@H]([C@H](C)O)n1ncn(-c2ccc(N3CCN(c4ccc(OC[C@@H]5CO[C@@](Cn6cncn6)(c6ccc(F)cc6F)C5)cc4)CC3)cc2)c1=O [Posaconazole, posaconazole, reference compound], the “suppression of parasitemia” value [3, 6] is given as “most suppression”, the “PCR parasite detection” value (T. cruzi; [6]) is given as 0 of 6 mice and the terminal phase half-life [4] is given as 7 to 9 h.
